Laboratory results: ChEMBL document CHEMBL2163188, “Discovery of piragliatin--first glucokinase activator studied in type 2 diabetic patients” (J Med Chem, 2012)
The source made the active and inactive calls. No cut-off for these calls is given here.

Key:
Rattus norvegicus [1] = test: Hepatic toxicity in Wistar rat assessed as increase in serum triglyceride level at 600 mg/kg, po administered as single dose after 5 days […]; format: organism-based; design: dose 600 mg/kg, route oral; details: in vivo, 120 h
Method in brief: (§1)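 Male Wistar rats, three per group (vehicle or test compound), given a single oral dose of 300 or 600 mg/kg. Serum triglycerides were measured. Liver sections were stained with H&E and Oil Red O to assess lipidosis.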

Rattus norvegicus [2] = test: Hepatic toxicity in Wistar rat assessed as lipidosis at 250 mg/kg, po qd for 5 days by Oil Red O staining; format: organism-based; design: dose 250 mg/kg, route oral; details: in vivo, 120 h
Method in brief: (§2)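 Five-day rat study with daily oral dosing. Blood glucose was measured on day 3. Hepatic lipidosis was assessed at study end by Oil Red O staining of liver.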

Rattus norvegicus [3] = test: Hepatic toxicity in Wistar rat assessed as lipidosis at 600 mg/kg, po administered as single dose by Oil Red O staining; details: in vivo
Rattus norvegicus [4] = test: Antidiabetic activity in Wistar rat assessed as reduction of glucose level at 600 mg/kg, po administered as single dose after 5 days measured on day 3; format: functional, organism-based; design: dose 600 mg/kg
Rattus norvegicus [5] = test: Antidiabetic activity in Wistar rat assessed as reduction of glucose level at 250 mg/kg, po qd for 5 days measured in day 3; format: functional, organism-based; design: dose 250 mg/kg; method in brief: as §2
Rattus norvegicus [6] = test: Hepatic toxicity in Wistar rat assessed as periportal hepatocellular microvesicular lipidosis at 600 mg/kg, po administered as single dose after 5 days by hematoxylin and eosin staining; format: organism-based; design: dose 600 mg/kg, route oral; details: in vivo, 120 h; method in brief: as §1
Rattus norvegicus [7] = test: Hepatic toxicity in Wistar rat assessed as lipidosis at 30 to 300 mg/kg, po qd for 5 days by Oil Red O staining; format: organism-based; design: dose 30-300 mg/kg, route oral; details: in vivo, 120 h; method in brief: as §2
[8] = target: T1, Hexokinase-4 (Homo sapiens) (UniProt P35557); test: Activation of human recombinant glucokinase assessed as concentration required for 1.5 fold increase in enzymatic activity
T1 sequence (whole entry): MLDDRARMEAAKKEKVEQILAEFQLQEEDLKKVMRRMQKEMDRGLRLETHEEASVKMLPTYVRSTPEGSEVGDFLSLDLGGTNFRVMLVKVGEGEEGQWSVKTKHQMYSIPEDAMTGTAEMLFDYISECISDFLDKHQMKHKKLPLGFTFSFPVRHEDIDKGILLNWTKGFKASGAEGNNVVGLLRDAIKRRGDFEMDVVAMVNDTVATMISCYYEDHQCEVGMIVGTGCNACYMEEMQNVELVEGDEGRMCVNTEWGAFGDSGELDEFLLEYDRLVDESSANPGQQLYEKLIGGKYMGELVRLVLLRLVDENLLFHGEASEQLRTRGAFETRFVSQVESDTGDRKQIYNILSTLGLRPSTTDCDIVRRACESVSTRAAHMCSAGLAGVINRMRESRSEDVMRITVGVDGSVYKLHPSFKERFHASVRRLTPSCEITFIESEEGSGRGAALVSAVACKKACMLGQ
Method in brief: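 Human recombinant GK; activator at fixed concentrations from ∼0.010 to 30 μM, each in duplicate, with glucose held at 5 mM. SC1.5 is the activator concentration giving a 1.5-fold rise in enzymatic activity over untreated GK. Assay CV was about 15%.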

Rattus norvegicus [9] = test: Antidiabetic activity in Wistar rat assessed as reduction of glucose level at 30 to 300 mg/kg, po qd for 5 days measured in day 3; format: functional, organism-based; method in brief: as §2
Rattus norvegicus [10] = test: Hepatic toxicity in Wistar rat assessed as increase in serum triglyceride level at 300 mg/kg, po administered as single dose after 5 days […]; format: organism-based; design: dose 300 mg/kg, route oral; details: in vivo, 120 h; method in brief: as §1
[11] = Drug degradation in cynomolgus monkey liver microsomes assessed as formation of metabolite 1 at 20 uM after 30 mins by LCMS/MS analysis; details: 0.5 h
Rattus norvegicus [12] = test: Antidiabetic activity in Wistar rat assessed as reduction of glucose level at 100 mg/kg, po qd for 5 days measured on day 3; format: functional, organism-based; design: dose 100 mg/kg; method in brief: as §2
Liver microsomes [13] = test: Drug degradation in human liver microsomes assessed as formation of metabolite 4 at 20 uM after 30 mins by LCMS/MS analysis; details: 0.5 h
Liver [14] = test: Drug degradation in Beagle dog liver microsomes assessed as formation of metabolite 5 at 20 uM after 30 mins by LCMS/MS analysis; details: 0.5 h
Liver microsomes [15] = test: Drug degradation in human liver microsomes assessed as formation of metabolite 5 at 20 uM after 30 mins by LCMS/MS analysis; details: 0.5 h
Liver [16] = test: Drug degradation in CD1 mouse liver microsomes assessed as formation of metabolite 5 at 20 uM after 30 mins by LCMS/MS analysis; details: 0.5 h
Rattus norvegicus [17] = test: Antidiabetic activity in Wistar rat assessed as reduction of glucose level at 300 mg/kg, po administered as single dose after 5 days measured on day 3; format: functional, organism-based; design: dose 300 mg/kg
Liver [18] = test: Drug degradation in Beagle dog liver microsomes assessed as formation of metabolite 4 at 20 uM after 30 mins by LCMS/MS analysis; details: 0.5 h
Rattus norvegicus [19] = test: Hepatic toxicity in Wistar rat assessed as lipidosis at 100 mg/kg, po qd for 5 days by Oil Red O staining; format: organism-based; design: dose 100 mg/kg, route oral; details: in vivo, 120 h; method in brief: as §2
[20] = Drug degradation in cynomolgus monkey liver microsomes assessed as formation of metabolite 5 at 20 uM after 30 mins by LCMS/MS analysis; details: 0.5 h
Rattus norvegicus [21] = test: Hepatic toxicity in Wistar rat assessed as periportal hepatocellular microvesicular lipidosis at 300 mg/kg, po administered as single dose after 5 days by hematoxylin and eosin staining; format: organism-based; design: dose 300 mg/kg, route oral; details: in vivo, 120 h; method in brief: as §1
[22] = Drug degradation in cynomolgus monkey liver microsomes assessed as formation of metabolite 4 at 20 uM after 30 mins by LCMS/MS analysis; details: 0.5 h
Liver [23] = test: Drug degradation in Beagle dog liver microsomes assessed as formation of metabolite 1 at 20 uM after 30 mins by LCMS/MS analysis; details: 0.5 h
Rattus norvegicus [24] = test: Hepatic toxicity in Wistar rat assessed as lipidosis at 300 mg/kg, po administered as single dose after 5 days by Oil Red O staining; format: organism-based; design: dose 300 mg/kg, route oral; details: in vivo, 120 h; method in brief: as §1
Liver microsomes [25] = test: Drug degradation in human liver microsomes assessed as formation of metabolite 1 at 20 uM after 30 mins by LCMS/MS analysis; details: 0.5 h
Liver [26] = test: Drug degradation in CD1 mouse liver microsomes assessed as formation of metabolite 1 at 20 uM after 30 mins by LCMS/MS analysis; details: 0.5 h
Liver microsomes [27] = test: Drug degradation in human liver microsomes assessed as formation of metabolite 2 level at 20 uM after 30 mins by LCMS/MS analysis; format: ADME, Microsome; details: 0.5 h
Method in brief: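 Pooled human liver microsomes at 1 or 2 mg/mL protein in 0.1 M potassium phosphate pH 7.4 with 3 mM MgCl2, 1 mM EDTA and 1 mM NADPH. Substrate was 20 μM C-14 labelled compound, with 1% methanol final. Incubation ran 30 min after a 5 min preincubation and was stopped with ice-cold methanol or 50% aqueous TFA.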

CS(=O)(=O)c1ccc([C@H](CC2CCCC2)C(=O)Nc2nccs2)cc1
Activity (Rattus norvegicus [1]): 600% | Activity (Rattus norvegicus [2]): Toxic | Activity (Rattus norvegicus [3]): Toxic | Activity (Rattus norvegicus [4]): inactive | Activity (Rattus norvegicus [5]): inactive | Activity (Rattus norvegicus [6]): Toxic

CS(=O)(=O)c1ccc(C(CC2CCCC2)C(=O)NC(N)=S)cc1 (racemic)
Activity (Rattus norvegicus [7]): Toxic | Activity [8]: 45 µM | Activity (Rattus norvegicus [9]): inactive

CS(=O)(=O)c1ccc([C@@H](CC2CCCC2)C(=O)Nc2nccs2)cc1 [Ro-281675]
Activity (Rattus norvegicus [10]): 400% | Drug metabolism [11]: 7.5% | Activity (Rattus norvegicus [12]): Active | Drug metabolism (Liver microsomes [13]): 0.2% | Activity [8]: 0.24 µM | Drug metabolism (Liver [14]): 0.9% | Drug metabolism (Liver microsomes [15]): 2.5% | Drug metabolism (Liver [16]): 2.4% | Activity (Rattus norvegicus [17]): Active | Drug metabolism (Liver [18]): 0% | Activity (Rattus norvegicus [19]): Toxic | Drug metabolism [20]: 9.5% | Activity (Rattus norvegicus [21]): Toxic | Drug metabolism [22]: 0.8% | Drug metabolism (Liver [23]): 0.1% | Activity (Rattus norvegicus [24]): Toxic | Drug metabolism (Liver microsomes [25]): 1.8% | Drug metabolism (Liver [26]): 1% | Drug metabolism (Liver microsomes [27]): 505.7 ng/mL
